In paper PMC7237122 (OncoTargets and therapy, 2020):

Assays:
SMMC-7721 cells [1] = experiment: MTT analysis of SMMC-7721 cells; type: cell-based
In short: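 SMMC-7721 cells (Shanghai Institute of Cell Biology) were incubated with test extract or compounds, and growth was read by MTT. Mean ± standard error; ANOVA, P<0.05.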

ALT and AST = experiment: H22-tumor-bearing mice: liver function; type: in vivo; settings: blood of H22-tumor-bearing mice, compared with model group
In short: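 H22 ascites cells were injected into male Kunming mice; tumors of 100~150 mm3 at 7 days were randomised (10~12/group) against saline model and uninoculated normal groups. Test agents were given daily for 8 days (ip 100 mg/kg; po 400 or 720 mg/kg). After a 16 h fast, blood was taken from the eyes for ALT and AST. Mean ± standard error; ANOVA.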

IL-6 = experiment: H22-tumor-bearing mice: IL-6 ELISA of serum and tumor; type: in vivo; settings: for IL-6 concentration, tumor ELISA: tumor tissue, compared with model group
In short: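 Male Kunming mice (20~22 g) bearing H22 tumors (100~150 mm3 at day 7, 10~12/group) were dosed 8 days: test agents ip 100 mg/kg or po 400/720 mg/kg daily, or 5-Fu ip 200 mg/kg twice weekly. Mice were fasted 16 h and ether-euthanised. IL-6 was measured by ELISA in eye-collected blood and in liquid-nitrogen-frozen tumor tissue. Mean ± standard error; ANOVA.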

H22-tumor-bearing mice [2] = experiment: H22-tumor-bearing mice: tolerability; type: in vivo; settings: for mice analyzed / mice in group: 5-Fu ip 200 mg/kg twice a week, SOLB ip 100 mg/kg once daily, 8 days
In short: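 Animals bearing 7-day H22 tumors (male Kunming, 10~12/group) were treated once daily 09:00–10:00 for 8 days (test agents ip or po); 5-Fu ip 200 mg/kg was given twice weekly. Appearance and behaviour were observed, and diarrhea, irritation and emaciation were recorded. Body weight was followed over therapy. Liver was fixed overnight in 4% buffered paraformaldehyde for HE.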

H22-tumor-bearing mice [3] = experiment: H22-tumor-bearing mice: tumor size, tumor weight, HE staining; type: in vivo; settings: for tumor inhibition rate (TIR), tumor weight: 5-Fu ip 200 mg/kg twice a week, SOLB ip 100 mg/kg once daily, 8 days; for tumor size: H22-tumor-bearing mice, compared with model group
In short: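 In H22-inoculated male Kunming mice (tumors 100~150 mm3, randomised 10~12/group), treatment ran 8 days (daily test agents; 5-Fu twice weekly). Tumor size was measured by Vernier calipers. Tumors were excised after a 16 h fast and ether euthanasia. Inhibition rate was taken from mean tumor indices of drug versus model groups. Tissue was fixed overnight in 4% buffered paraformaldehyde for HE. Mean ± standard error; ANOVA.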

[4] = tested on: JAK2, Tyr705-p-STAT3, Ser725-p-STAT3; experiment: H22-tumor-bearing mice: Western blotting of tumor tissue; type: in vivo; settings: compared with model group
SMMC-7721 cells [5] = experiment: Hochest apoptosis test in SMMC-7721 cells; type: cell-based; settings: concentration not given
In short: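 Apoptosis in SMMC-7721 cells exposed to test extract or compounds was assessed by Hoechst staining per kit instructions. Mean ± standard error; ANOVA.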

Compound: O=C(O)/C=C/c1ccc(O)c(O)c1 [CAF, caffeic acid]
- growth of SMMC-7721 cells (MTT) (SMMC-7721 cells [1]): no obvious effects

Compound: O=c1[nH]cc(F)c(=O)[nH]1 [5-Fu, 5-fluorouracil]
- liver function: ALT and AST levels (ALT and AST): the best
- IL-6 concentration, serum ELISA (IL-6): increasing not decreasing IL-6
- IL-6 concentration, tumor ELISA (IL-6): higher than the model group
- mice analyzed / mice in group (H22-tumor-bearing mice [2]): 10/12
- appearance and behavior (adverse reactions) (H22-tumor-bearing mice [2]; therapeutic period): diarrhea and alopecia, their appetite was poor
- weights of mice (H22-tumor-bearing mice [2]; therapeutic period): steadily increased during the therapeutic period except in the 5-Fu group
- tumor inhibition rate (TIR), tumor weight (H22-tumor-bearing mice [3]): 91.94%
- tumor size (H22-tumor-bearing mice [3]): the smallest
- HE staining of tumor tissue (H22-tumor-bearing mice [3]; chromatin condensation and nuclear shrinkage, compared to model group): good
- protein expressions of JAK2, Tyr705-p-STAT3, Ser725-p-STAT3 (Western) [4]: could inhibit protein expressions of JAK2, Tyr705-p-STAT3, and Ser725-p-STAT3

Compound: schisandrol A [SOLA]
- effect on apoptosis (Hochest), pure compounds (SMMC-7721 cells [5]): not good

Compound: schisantherin A [SINA]
- growth of SMMC-7721 cells (MTT) (SMMC-7721 cells [1]): could inhibit the growth of SMMC-7721 cells in a dose-dependent manner

Compound: O=C(/C=C/c1ccc(O)cc1)CC(=O)/C=C/c1ccc(O)cc1 [BIS, bisdemethoxycurcumin]
- growth of SMMC-7721 cells (MTT) (SMMC-7721 cells [1]): could inhibit the growth of SMMC-7721 cells in a dose-dependent manner

Compound: demethoxycurcumin
- growth of SMMC-7721 cells (MTT) (SMMC-7721 cells [1]): could inhibit the growth of SMMC-7721 cells in a dose-dependent manner

Compound: COc1cc2c(c(OC)c1OC)-c1c(cc3c(c1OC)OCO3)C[C@H](C)[C@@](C)(O)C2 [SOLB, schisandrol B]
- effect on apoptosis (Hochest), pure compounds (SMMC-7721 cells [5]): an active ingredient of DWYG extract
- liver function: ALT and AST levels (ALT and AST): effective
- IL-6 concentration, serum ELISA (IL-6): less than 5-Fu but more than DWYG extract
- IL-6 concentration, tumor ELISA (IL-6): less than in the model group
- mice analyzed / mice in group (H22-tumor-bearing mice [2]): 12/12
- growth of SMMC-7721 cells (MTT) (SMMC-7721 cells [1]): could inhibit the growth of SMMC-7721 cells in a dose-dependent manner
- tumor inhibition rate (TIR), tumor weight (H22-tumor-bearing mice [3]): 34.98%
- tumor size (H22-tumor-bearing mice [3]): effective but not better than 5-Fu
- protein expressions of JAK2, Tyr705-p-STAT3, Ser725-p-STAT3 (Western) [4]: could inhibit protein expressions of JAK2, Tyr705-p-STAT3, and Ser725-p-STAT3

Compound: O=C(/C=C/c1ccc(O)c(O)c1)O[C@@H]1C[C@](O)(C(=O)O)C[C@@H](O)[C@H]1O [CHL, chlorogenic acid]
- growth of SMMC-7721 cells (MTT) (SMMC-7721 cells [1]): no obvious effects

Compound: COc1cc(/C=C/C(=O)CC(=O)/C=C/c2ccc(O)c(OC)c2)ccc1O [CUR, curcumin]
- growth of SMMC-7721 cells (MTT) (SMMC-7721 cells [1]): could inhibit the growth of SMMC-7721 cells in a dose-dependent manner

Compound: COc1cc2c(c(OC)c1OC)-c1c(cc3c(c1OC)OCO3)CC(C)C(C)C2 (stereo not shown) [SCHB, schisandrin B]
- growth of SMMC-7721 cells (MTT) (SMMC-7721 cells [1]): could inhibit the growth of SMMC-7721 cells in a dose-dependent manner

Compound: OC[C@H]1O[C@@H](O[C@@H]2OC=C[C@H]3[C@H](O)[C@@H]4O[C@]4(CO)[C@@H]23)[C@H](O)[C@@H](O)[C@@H]1O [CAT, catalpol]
- growth of SMMC-7721 cells (MTT) (SMMC-7721 cells [1]): no obvious effects

Compound: O=C1C[C@@H](c2ccc(O[C@@H]3O[C@H](CO)[C@@H](O)[C@H](O)[C@H]3O)cc2)Oc2cc(O)ccc21 [LIQ, liquiritin]
- growth of SMMC-7721 cells (MTT) (SMMC-7721 cells [1]): no obvious effects

Compound: deoxyschizandrin
- effect on apoptosis (Hochest), pure compounds (SMMC-7721 cells [5]): not good
- growth of SMMC-7721 cells (MTT) (SMMC-7721 cells [1]): could inhibit the growth of SMMC-7721 cells in a dose-dependent manner
